# Measurements reported in ChEMBL document CHEMBL1128325, “Microsphere formation in a series of derivatized alpha-amino acids: properties, molecular modeling, and oral delivery of salmon calcitonin” (J Med Chem, 1995).
# Assay: Partition coefficient (logP)
# Assay type: physicochemical
# Details: octanol/water
# Outline: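 Computed rather than measured: derived from the reported experimental log P values of the parent amino acids by adding fragment constants for the N-substituent.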
row,Compound,logP
1,CC(=O)NC(Cc1ccccc1)C(=O)O (stereo unspecified) [AFALANINE],-0.7

# Same assay, conditions: octanol/water; read-out: logP
row,Compound,logP
1,O=C(O)CCC(NC(=O)c1ccccc1)C(=O)O (stereo unspecified),-2.29
2,O=C(NCCCCC(NC(=O)c1ccccc1)C(=O)O)c1ccccc1 (stereo unspecified),-1.22
3,NCCCCC(NC(=O)c1ccccc1)C(=O)O (stereo unspecified),-2.02
4,CC(C)CC(NS(=O)(=O)c1ccccc1)C(=O)O (stereo unspecified),-1.69
5,CC(C)CC(NC(=O)c1ccccc1)C(=O)O (stereo unspecified),-0.91
6,O=C(O)C(Cc1ccccc1)NS(=O)(=O)c1ccccc1 (stereo unspecified),-1.41
7,O=C(NC(Cc1ccccc1)C(=O)O)c1ccccc1 (stereo unspecified),-0.63
8,O=CNC(Cc1ccccc1)C(=O)O (stereo unspecified),-1.21
9,NC(=O)C(Cc1ccccc1)NC(=O)c1ccccc1 (stereo unspecified),-1.89
10,O=C(O)C(CO)NS(=O)(=O)c1ccccc1 (stereo unspecified),-3.98
11,O=C([O-])CNC(=O)c1ccccc1.[Na+],-2.68
12,NCCCCC(NS(=O)(=O)c1ccccc1)C(=O)O (stereo unspecified),-2.8
13,O=C(NCCCC(NC(=O)c1ccccc1)C(=O)O)c1ccccc1 (stereo unspecified),-1.29
14,CNC(Cc1ccccc1)C(=O)O (stereo unspecified),-0.93
15,O=C(NC(Cc1ccccc1)C(=O)O)c1ccccc1O (stereo unspecified),-0.53
16,O=C(NC(Cc1ccccc1)C(=O)O)C1CCCC1 (stereo unspecified),-0.77
17,CC(C)C(NS(=O)(=O)c1ccccc1)C(=O)O (stereo unspecified),-1.8
18,O=C(NC(Cc1ccccc1)C(=O)O)OCc1ccccc1 (stereo unspecified),-1.11
19,CC(=O)NC(Cc1ccccc1)C(N)=O (stereo unspecified),-1.76
20,NCCCC(NC(=O)c1ccccc1)C(=O)O (stereo unspecified),-2.09
21,O=C(NC(Cc1ccc(O)cc1)C(=O)O)c1ccccc1 (stereo unspecified),-2.24
22,CN(C)C(Cc1ccccc1)C(=O)O (stereo unspecified),-0.43
23,O=C(CC(=O)c1ccccc1)NC(Cc1ccccc1)C(=O)O (stereo unspecified),-1.34
24,O=C(O)CC(NC(=O)c1ccccc1)C(=O)O (stereo unspecified),-2.79
25,O=C(Cc1ccccc1)NC(Cc1ccccc1)C(=O)O (stereo unspecified),-0.13
26,CC(C)C(NC(=O)c1ccccc1)C(=O)O (stereo unspecified),-1.3
27,COC(=O)C(Cc1ccccc1)NC(=O)c1ccccc1 (stereo unspecified),-0.13
28,O=C(NC(Cc1ccccc1)C(=O)O)C1CCCCC1 (stereo unspecified),-0.27
29,CC(NC(=O)c1ccccc1)C(=O)O (stereo unspecified),-2.14
30,COC(=O)C(Cc1ccccc1)NC(C)=O (stereo unspecified),-0.2
